Assay results published in ChEMBL document CHEMBL3045677, “Sulfonamide-1,2,4-thiadiazole derivatives as antifungal and antibacterial agents: synthesis, biological evaluation, lipophilicity, and conformational studies” (2010).
Values after ≈ are worked out from the molar mass of the structure shown.

Experiments:
[1] = test system: Talaromyces funiculosus; test: Antifungal activity against Talaromyces funiculosus ATCC 36839 at 28 degC measured after 72 hr by microdilution method; type: functional; conditions: ATCC 36839, 72 h
In short: (§1)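 Fungi were kept on malt agar at 4 °C. Spores were washed off with sterile 0.85% saline containing 0.1% Tween 80 and adjusted to about 1.0×10⁵ per well. Compounds were dissolved in DMSO (1 mg/ml stock) and serially diluted in malt broth with inoculum in 96-well plates, 72 h at 28 °C, for MIC. MFC came from subculture into fresh broth for a further 72 h at 28 °C.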

[2] = test system: Salmonella typhimurium; test: Antibacterial activity against Salmonella enterica subsp. enterica serovar Typhimurium ATCC 13311 at […] degC measured after 24 hr by microdilution method; type: functional; conditions: ATCC 13311, 24 h
In short: (§2)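 Bacteria suspended in sterile saline at 1.0×10⁵ CFU/ml and added at 1.0×10⁴ CFU per well to LB broth with compound (1 mg/ml) in 96-well plates. Incubated 24 h at […] °C. MIC was the lowest concentration without visible growth under a binocular microscope. OD 655 nm was read against a blank and a positive control.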

[3] = test system: Aspergillus flavus; test: Antifungal activity against Aspergillus flavus ATCC 9643 at 28 degC measured after 72 hr by microdilution method; type: functional; conditions: ATCC 9643, 72 h; in short: as §1
[4] = test system: Aspergillus fumigatus; test: Antifungal activity against plant isolate Aspergillus fumigatus at 28 degC measured after 72 hr by microdilution method; type: functional; in short: as §1
[5] = test system: Proteus mirabilis; test: Antibacterial activity against Proteus mirabilis at […] degC measured after 72 hr by microdilution method; type: functional
In short: (§3)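 Bactericidal endpoint: after the 24 h broth microdilution (1.0×10⁴ CFU per well, LB broth, […] °C), wells were serially subcultured into plates of fresh broth and incubated a further 72 h. MBC was the lowest concentration with no visible growth, taken as 99.5% killing of the original inoculum.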

[6] = test system: Micrococcus flavus; test: Antibacterial activity against Micrococcus flavus ATCC 10240 at […] degC measured after 72 hr by microdilution method; type: functional; conditions: ATCC 10240, 72 h; in short: as §3
[7] = test system: Penicillium ochrochloron; test: Antifungal activity against Penicillium ochrochloron ATCC 9112 at 28 degC measured after 72 hr by microdilution method; type: functional; conditions: ATCC 9112, 72 h; in short: as §1
[8] = test system: Aspergillus versicolor; test: Antifungal activity against Aspergillus versicolor ATCC 11730 at 28 degC measured after 72 hr by microdilution method; type: functional; conditions: ATCC 11730, 72 h; in short: as §1
[9] = test system: Proteus mirabilis; test: Antibacterial activity against Proteus mirabilis at […] degC measured after 24 hr by microdilution method; type: functional; in short: as §2
[10] = test system: Bacillus cereus; test: Antibacterial activity against clinical isolate Bacillus cereus at […] degC measured after 24 hr by microdilution method; type: functional; in short: as §2
[11] = test system: Bacillus cereus; test: Antibacterial activity against clinical isolate Bacillus cereus at […] degC measured after 72 hr by microdilution method; type: functional; in short: as §3
[12] = test system: Aspergillus niger; test: Antifungal activity against Aspergillus niger ATCC 6275 at 28 degC measured after 72 hr by microdilution method; type: functional; conditions: ATCC 6275, 72 h; in short: as §1
[13] = test system: Trichoderma viride; test: Antifungal activity against Hypocrea rufa IAM 5061 at 28 degC measured after 72 hr by microdilution method; type: functional; conditions: IAM 5061, 72 h; in short: as §1
[14] = test system: Staphylococcus aureus; test: Antibacterial activity against Staphylococcus aureus ATCC 6538 at […] degC measured after 24 hr by microdilution method; type: functional; conditions: ATCC 6538, 24 h; in short: as §2
[15] = test system: Pseudomonas aeruginosa; test: Antibacterial activity against Pseudomonas aeruginosa ATCC 27853 at […] degC measured after 24 hr by microdilution method; type: functional; conditions: ATCC 27853, 24 h; in short: as §2
[16] = test system: Escherichia coli; test: Antibacterial activity against Escherichia coli ATCC 35210 at […] degC measured after 24 hr by microdilution method; type: functional; conditions: ATCC 35210, 24 h; in short: as §2
[17] = test system: Pseudomonas aeruginosa; test: Antibacterial activity against Pseudomonas aeruginosa ATCC 27853 at […] degC measured after 72 hr by microdilution method; type: functional; conditions: ATCC 27853, 72 h; in short: as §3
[18] = test system: Staphylococcus aureus; test: Antibacterial activity against Staphylococcus aureus ATCC 6538 at […] degC measured after 72 hr by microdilution method; type: functional; conditions: ATCC 6538, 72 h; in short: as §3
[19] = test system: Listeria monocytogenes; test: Antibacterial activity against Listeria monocytogenes NCTC 7973 at […] degC measured after 24 hr by microdilution method; type: functional; conditions: NCTC 7973, 24 h; in short: as §2
[20] = test system: Salmonella typhimurium; test: Antibacterial activity against Salmonella enterica subsp. enterica serovar TyphimuriumATCC 13311 at […] degC measured after 72 hr by microdilution method; type: functional, Salmonella enterica subsp. enterica serovar Typhimurium; conditions: ATCC 13311, 72 h; in short: as §3
[21] = test system: Fulvia fulva; test: Antifungal activity against Passalora fulva TK5318 at 28 degC measured after 72 hr by microdilution method; type: functional; conditions: TK5318, 72 h; in short: as §1
[22] = test system: Listeria monocytogenes; test: Antibacterial activity against Listeria monocytogenes NCTC 7973 at […] degC measured after 72 hr by microdilution method; type: functional; conditions: NCTC 7973, 72 h; in short: as §3
[23] = test system: Micrococcus flavus; test: Antibacterial activity against Micrococcus flavus ATCC 10240 at […] degC measured after 24 hr by microdilution method; type: functional; conditions: ATCC 10240, 24 h; in short: as §2
[24] = test system: Escherichia coli; test: Antibacterial activity against Escherichia coli ATCC 35210 at […] degC measured after 72 hr by microdilution method; type: functional; conditions: ATCC 35210, 72 h; in short: as §3

| Compound | MFC [1] [µM] | MIC [1] [µM] | MIC [2] [µM] | MFC [3] [µM] | MIC [3] [µM] | MBC [5] [µM] | MBC [6] [µM] | MIC [9] [µM] | MIC [10] [µM] | MBC [11] [µM] | MIC [14] [µM] | MIC [15] [µM] | MIC [16] [µM] | MBC [17] [µM] | MBC [18] [µM] | MIC [19] [µM] | MBC [20] [µM] | MBC [22] [µM] | MIC [23] [µM] | MBC [24] [µM] | also measured |
| --- | --- | --- | --- | --- | --- | --- | --- | --- | --- | --- | --- | --- | --- | --- | --- | --- | --- | --- | --- | --- | --- |
| COc1cc(Cc2nnc(Nc3ccc(C(F)(F)F)cc3)s2)c(S(=O)(=O)N2CCN(C)CC2)cc1OC | 17.9 (≈ 9.98 µg/mL) | 8.9 (≈ 4.96 µg/mL) | 17.9 (≈ 9.98 µg/mL) | 35.8 (≈ 20 µg/mL) | 17.9 (≈ 9.98 µg/mL) | 35.8 (≈ 20 µg/mL) | 35.8 (≈ 20 µg/mL) | 17.9 (≈ 9.98 µg/mL) | 17.9 (≈ 9.98 µg/mL) | 17.9 (≈ 9.98 µg/mL) | 17.9 (≈ 9.98 µg/mL) | 17.9 (≈ 9.98 µg/mL) | 17.9 (≈ 9.98 µg/mL) | 35.8 (≈ 20 µg/mL) | 35.8 (≈ 20 µg/mL) | 17.9 (≈ 9.98 µg/mL) | 35.8 (≈ 20 µg/mL) | 35.8 (≈ 20 µg/mL) | 17.9 (≈ 9.98 µg/mL) | 17.9 (≈ 9.98 µg/mL) | MFC [4]: 17.9 µM (≈ 9.98 µg/mL); MIC [4]: 8.9 µM (≈ 4.96 µg/mL); MFC [7]: 35.8 µM (≈ 20 µg/mL); MIC [7]: 17.9 µM (≈ 9.98 µg/mL); MFC [8]: 35.8 µM (≈ 20 µg/mL); MIC [8]: 17.9 µM (≈ 9.98 µg/mL); MFC [12]: 35.8 µM (≈ 20 µg/mL); MIC [12]: 17.9 µM (≈ 9.98 µg/mL); MFC [13]: 17.9 µM (≈ 9.98 µg/mL); MIC [13]: 8.9 µM (≈ 4.96 µg/mL); MFC [21]: 17.9 µM (≈ 9.98 µg/mL); MIC [21]: 8.9 µM (≈ 4.96 µg/mL) |
| CC1(C)S[C@@H]2[C@H](NC(=O)[C@H](N)c3ccccc3)C(=O)N2[C@H]1C(=O)O [AMPICILLIN] | – | – | 248 (≈ 86.7 µg/mL) | – | – | 492 (≈ 172 µg/mL) | 372 (≈ 130 µg/mL) | 372 (≈ 130 µg/mL) | 248 (≈ 86.7 µg/mL) | 372 (≈ 130 µg/mL) | 248 (≈ 86.7 µg/mL) | 744 (≈ 260 µg/mL) | 372 (≈ 130 µg/mL) | 1240 (≈ 433 µg/mL) | 372 (≈ 130 µg/mL) | 372 (≈ 130 µg/mL) | 492 (≈ 172 µg/mL) | 744 (≈ 260 µg/mL) | 248 (≈ 86.7 µg/mL) | 492 (≈ 172 µg/mL) | – |
| c1ccc(-c2ccc(C(c3ccccc3)n3ccnc3)cc2)cc1 (stereo not given) [BIFONAZOLE] | 800 (≈ 248 µg/mL) | 640 (≈ 199 µg/mL) | – | 640 (≈ 199 µg/mL) | 480 (≈ 149 µg/mL) | – | – | – | – | – | – | – | – | – | – | – | – | – | – | – | MFC [4]: 640 µM (≈ 199 µg/mL); MIC [4]: 480 µM (≈ 149 µg/mL); MFC [7]: 640 µM (≈ 199 µg/mL); MIC [7]: 480 µM (≈ 149 µg/mL); MFC [8]: 640 µM (≈ 199 µg/mL); MIC [8]: 320 µM (≈ 99.3 µg/mL); MFC [12]: 640 µM (≈ 199 µg/mL); MIC [12]: 480 µM (≈ 149 µg/mL); MFC [13]: 800 µM (≈ 248 µg/mL); MIC [13]: 640 µM (≈ 199 µg/mL); MFC [21]: 640 µM (≈ 199 µg/mL); MIC [21]: 320 µM (≈ 99.3 µg/mL) |
| CN[C@@H]1[C@H](O[C@H]2[C@H](O[C@H]3[C@H](O)[C@@H](O)[C@H](N=C(N)N)[C@@H](O)[C@@H]3N=C(N)N)O[C@@H](C)[C@]2(O)C=O)O[C@@H](CO)[C@H](O)[C@H]1O [STREPTOMYCIN] | – | – | 172 (≈ 100 µg/mL) | – | – | 344 (≈ 200 µg/mL) | 172 (≈ 100 µg/mL) | 172 (≈ 100 µg/mL) | 43 (≈ 25 µg/mL) | 86 (≈ 50 µg/mL) | 172 (≈ 100 µg/mL) | 172 (≈ 100 µg/mL) | 172 (≈ 100 µg/mL) | 344 (≈ 200 µg/mL) | 344 (≈ 200 µg/mL) | 258 (≈ 150 µg/mL) | 344 (≈ 200 µg/mL) | 516 (≈ 300 µg/mL) | 86 (≈ 50 µg/mL) | 344 (≈ 200 µg/mL) | – |
